Results on 11 compounds are retold here after ChEMBL document CHEMBL1153869, “Preparation and antimicrobial behaviour of quaternary ammonium thiol derivatives able to be grafted on metal surfaces” (2009).

The subject of assay [1] is Candida albicans. The assay can be described thus: Antifungal activity against Candida albicans ATCC 10231 after 7 days. The class given is functional. The settings on record: ATCC 10231, 168 h. The gist of the method:
(§1)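 From fungal MIC plates after 7 days of incubation, the three sub-dose wells showing no growth were streaked onto Sabouraud dextrose agar. MLC was the lowest concentration leaving no viable fungi after subculture on drug-free medium. Three independent experiments were run.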

In assay [2] the test system is Aspergillus niger. The assay can be described thus: Antifungal activity against Aspergillus niger ATCC 6275 after 72 hrs by serial dilution method. The settings on record: ATCC 6275, 72 h.
In assay [3] the test system is Candida albicans. In words: Antifungal activity against Candida albicans ATCC 10231 after 72 hrs by serial dilution method. The settings on record: ATCC 10231, 72 h.
Assay [4] concerns Staphylococcus aureus. In words: Antibacterial activity against Staphylococcus aureus ATCC 6538 after 5 days. The class given is functional. The settings on record: ATCC 6538, 120 h. The method, boiled down:
(§2)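 From bacterial MIC plates after 5 days of incubation, the three sub-dose wells showing no growth were streaked onto trypticase soy agar. MLC was the lowest concentration leaving no viable bacteria after subculture on antibiotic-free medium. Three independent experiments were run.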

Assay [5] deals with Pseudomonas aeruginosa. In words: Antibacterial activity against Pseudomonas aeruginosa ATCC 9027 after 5 days. The class given is functional. The settings on record: ATCC 9027, 120 h. The method, boiled down:
as §2

Assay [6] has as its system Staphylococcus aureus. In words: Antibacterial activity against Staphylococcus aureus ATCC 6538 after 24 hrs by serial dilution method. In kind it is functional. The settings on record: ATCC 6538, 24 h. The gist of the method: (§3)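 Bacteria were grown overnight on a TSA slant, transferred into M9GY (pH 7.0) and incubated overnight at 30 °C. Third-generation, exponential-phase cells were adjusted to OD660 0.05 (about 5.10⁶–5.10⁷ cfu/mL). Initial solutions in methanol/water 1:1 were serially diluted automatically in microtitre plates. MIC was the lowest concentration with no turbidity after 24 h at 30 °C. Three independent experiments were run.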

The test system of assay [7] is Aspergillus niger. The assay can be described thus: Antifungal activity against Aspergillus niger ATCC 6275 after 7 days. The class given is functional. The settings on record: ATCC 6275, 168 h. The gist of the method:
as §1

Assay [8] has as its system Pseudomonas aeruginosa. The assay can be described thus: Antibacterial activity against Pseudomonas aeruginosa ATCC 9027 after 24 hrs by serial dilution method. In kind it is functional. The settings on record: ATCC 9027, 24 h. The gist of the method: as §3

As a reminder, the MIC is the smallest concentration in the dilution series that meets the test's criterion for growth inhibition. As for `CCCCCCCCCC[N+](C)(C)CCCNC(=O)CCCCCCCCCCS`, the MLC in assay [1] was greater than 677 µM; in assay [4], 32.5 µM; in assay [5], 250 µM; in assay [7] it was greater than 60.7 µM. In addition, the MIC in assay [2] is 44.1 µM; in assay [3] it was greater than 677 µM; in assay [6] it was 17.5 µM; in assay [8], 171 µM.
On to `C[N+](C)(C)CCCCCCCCCCCS`, for which the MLC in assay [1] is greater than 1900 µM; in assay [4] it was 56.6 µM; in assay [5], greater than 1120 µM; in assay [7], greater than 131 µM. Also, the MIC is 56.6 µM in assay [2], 1120 µM in assay [3], 56.6 µM in assay [6] and 557 µM in assay [8].
With `CCCCCCCCCC[N+](C)(C)CCCCCCCCCCCS`, the MLC in assay [1] is greater than 61.3 µM; in assay [4], 48 µM; in assay [5], 309 µM; in assay [7] it was 48 µM. For the same compound, the minimum inhibitory concentration (MIC) in assay [2] was found to be 31.6 µM; in assay [3] it was 31.6 µM; in assay [6], 11.6 µM; in assay [8] it was 309 µM.
For `CCCCCCCCCCCCCC[N+](C)(C)CCCNC(=O)CCCCCCCCCCS`, the MLC was greater than 742 µM in assay [1], 188 µM in assay [4], 599 µM in assay [5] and greater than 74.2 µM in assay [7]. Further, the MIC in assay [2] is 56.3 µM; in assay [3] it was greater than 742 µM; in assay [6], 188 µM; in assay [8] it was 442 µM.
Regarding `C[N+](C)(CCCNC(=O)CCCCCCCCCCS)Cc1ccccc1`, the MLC in assay [1] is greater than 1060 µM; in assay [4] it was 946 µM; in assay [5], greater than 1060 µM; in assay [7], greater than 946 µM. Besides, the MIC in assay [2] was 773 µM; in assay [3], greater than 1060 µM; in assay [6], 592 µM; in assay [8], 980 µM.
In the case of `CCCCCCCCCCCC[N+](C)(C)CCCCCCCCCCCS`, the MLC in assay [1] is greater than 63.4 µM; in assay [4] it was 73.3 µM; in assay [5], 326 µM; in assay [7], greater than 92.2 µM. Moreover, the minimum inhibitory concentration (MIC) in assay [2] came to 67.2 µM; in assay [3] it was 39.5 µM; in assay [6], 34.7 µM; in assay [8] it was 326 µM.
For the compound `CCCCCCCCCCCCCC[N+](C)(C)CCCCCCCCCCCS`, the MLC in assay [1] is greater than 1520 µM; in assay [4], greater than 1520 µM; in assay [5], greater than 1520 µM; in assay [7] it was greater than 124 µM. The MIC worked out at 90 µM in assay [2], 1520 µM in assay [3], 1310 µM in assay [6] and 1120 µM in assay [8].
`C[N+](C)(C)CCCNC(=O)CCCCCCCCCCS`: the MLC in assay [1] was greater than 1070 µM; in assay [4], greater than 395 µM; in assay [5] it was greater than 864 µM; in assay [7] it was greater than 395 µM. Besides, the MIC was 105 µM in assay [2], greater than 1070 µM in assay [3], 105 µM in assay [6] and 595 µM in assay [8].
Take `CCCCCCCCCCCC[N+](C)(C)CCCNC(=O)CCCCCCCCCCS`: the MLC in assay [1] is greater than 688 µM; in assay [4], 38.2 µM; in assay [5], 184 µM; in assay [7], greater than 61.7 µM. Also, the MIC was 47 µM in assay [2], greater than 688 µM in assay [3], 18.7 µM in assay [6] and 184 µM in assay [8].
For `C[N+](C)(CCCCCCCCCCCS)Cc1ccccc1`, the MLC in assay [1] was greater than 896 µM; in assay [4] it was 682 µM; in assay [5] it was greater than 1530 µM; in assay [7], 682 µM. Besides, the MIC in assay [2] is 351 µM; in assay [3], 472 µM; in assay [6] it was 682 µM; in assay [8], 1060 µM.
Take `CCCCCCCCCCCCCC[N+](C)(C)Cc1ccccc1` [MIRISTALKONIUM CHLORIDE]: the MIC in assay [2] is 4.74 µM; in assay [3], 8.36 µM; in assay [6] it was 3.2 µM; in assay [8], 93 µM.
